Compounds with a hit are over-represented: about 5.8% of the library has one in this group of screens.
14-3-3 Bad inh – disrupts binding of bovine 14-3-3 zeta to phospho-Bad peptide; TR-FRET 14-3-3zeta/Dy647-pBad peptide displacement, 1 h; inhibition, % at 21.7 µM; P63103; 220,000 compounds, 0.71% hits;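 active = inhibition above about 70%, limit read from the data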;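 note: 0% = full 14-3-3 plus peptide FRET controls and 100% = background without 14-3-3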
RBBP9 inh – blocks human serine hydrolase RBBP9; 220,000 compounds, 0.2% hits; recombinant RBBP9, FP-Rh probe fluorescence polarization; O75884; inhibition, % at 7.94 µM;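 active = inhibition above the campaign mean of all tested compounds plus 3 SD, cut at about 14% in these data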;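 note: plate controls were DMSO wells with RBBP9 for no effect and wells lacking RBBP9 protein for full effect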
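Controls: DMSO-treated enzyme wells and wells lacking RBBP9 | Material: RBBP9 protein | Technique: Fluorescence polarization | Replication: Single well per compound, no replicates | Buffer or medium: Tris-NaCl-Pluronic buffer, pH 8.0 | Timing: 30 min compound preincubation, 45 min probe labeling, 25 °C | Read-out basis: Percent inhibition from mP, scaled between DMSO and no-protein wells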
WT yeast gro inh – growth inhibition of WT yeast, mitochondrial fusion screen. mitochondrial fusion phenotypic screen, WT strain. AID 1362. 190,000 compounds, 2.1% hits. inhibition, % at 10 µM; in the data active = inhibition above about 58%; tested in S. cerevisiae
ROMK mod – modulators of human ROMK potassium channel. P48048. Tet-inducible ROMK, thallium flux fluorescence; actives lie on both sides. B-score at 10 µM. 130,000 compounds, 2% hits;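 active = signal ratio slope over the read window, or its plate-corrected B-score, at least 3 SD from the plate mean, either direction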;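 note: B-score of the F/F0 ratio slope over 7 to 12 s after thallium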
KCC2 mod – modulates chloride dependent transport by human KCC2. Q9H2X9. KCC2 cells, thallium flux FluoZin-2 fluorescence. B-score of Tl+ flux slope (higher = more flux/activation; lower = inhibition) at 10 µM. 190,000 compounds, 2.2% hits;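 active = thallium flux slope and its plate-corrected score both differing from the plate sample mean at a set confidence after two filtering rounds, in either direction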;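 note: slope of fluorescence scaled to starting intensity during 10 to 20 s after thallium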
Target sequence (Q9H2X9 whole entry, looked up): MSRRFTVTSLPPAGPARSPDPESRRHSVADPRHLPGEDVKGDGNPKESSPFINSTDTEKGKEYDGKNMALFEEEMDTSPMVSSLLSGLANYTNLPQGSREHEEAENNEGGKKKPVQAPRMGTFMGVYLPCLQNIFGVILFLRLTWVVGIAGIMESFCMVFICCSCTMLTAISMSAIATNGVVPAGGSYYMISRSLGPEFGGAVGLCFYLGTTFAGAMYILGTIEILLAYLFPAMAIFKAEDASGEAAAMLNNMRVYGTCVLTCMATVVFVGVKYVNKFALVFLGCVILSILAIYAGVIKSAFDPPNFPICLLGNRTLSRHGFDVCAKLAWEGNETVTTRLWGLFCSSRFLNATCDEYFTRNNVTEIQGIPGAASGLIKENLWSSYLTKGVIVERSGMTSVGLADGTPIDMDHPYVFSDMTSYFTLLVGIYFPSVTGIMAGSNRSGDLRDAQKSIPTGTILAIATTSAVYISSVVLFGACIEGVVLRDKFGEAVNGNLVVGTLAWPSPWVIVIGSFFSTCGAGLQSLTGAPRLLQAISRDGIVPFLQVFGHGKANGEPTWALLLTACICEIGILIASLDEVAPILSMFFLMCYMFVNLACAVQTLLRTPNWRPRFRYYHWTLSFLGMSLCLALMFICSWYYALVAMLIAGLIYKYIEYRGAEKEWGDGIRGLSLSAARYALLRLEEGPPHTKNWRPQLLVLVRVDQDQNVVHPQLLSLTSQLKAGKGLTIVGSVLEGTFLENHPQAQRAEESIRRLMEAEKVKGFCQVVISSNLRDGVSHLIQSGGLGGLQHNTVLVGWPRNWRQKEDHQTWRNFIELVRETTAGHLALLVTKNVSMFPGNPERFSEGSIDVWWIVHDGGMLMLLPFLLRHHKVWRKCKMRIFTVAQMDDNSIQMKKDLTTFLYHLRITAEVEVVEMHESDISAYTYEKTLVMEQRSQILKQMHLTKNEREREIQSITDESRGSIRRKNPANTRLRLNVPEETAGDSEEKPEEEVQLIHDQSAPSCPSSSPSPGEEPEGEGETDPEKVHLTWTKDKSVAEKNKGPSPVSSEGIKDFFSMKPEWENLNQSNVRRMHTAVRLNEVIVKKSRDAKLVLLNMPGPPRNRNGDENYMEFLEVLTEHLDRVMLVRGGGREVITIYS
NCF1 inh – blocks human p47phox regulatory protein of NADPH oxidases; P14598; p47phox/p22phox peptide binding, fluorescence polarization, 2 h; inhibition, % at 24.7 µM; 220,000 compounds, 0.53% hits;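 active = inhibition above about 30%, limit read from the data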;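 note: 0% = p47phox with labelled peptide and 100% = labelled peptide alone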
ROMK hit retest – confirmation of human ROMK potassium channel modulators; ROMK thallium flux, fluorescence ratio; hits give low values; shares compounds with ROMK mod; 3,000 compounds, 54% hits; normalized thallium flux (F/F0 slope) at 10 µM; AID 1917;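 active = Flux at 10 µM at least 3 SD below or above vehicle control mean in one or both replicates; inconclusive = no clear call, values can overlap the other calls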
The depositor's hits bear a star; u = inconclusive; x = no result given.

SMILES | 14-3-3 Bad inh | RBBP9 inh | WT yeast gro inh | ROMK mod | KCC2 mod | NCF1 inh | ROMK hit retest
CCCCOC(=O)Cn1c2ccc(OC)cc2c2nc3ccccc3nc21 | 17 | -10 | -2 | -4.2* | 0.17 | 22 | 0.056*
Cc1ccc(Nc2nc(-c3sc(NC(=O)c4cccc(Cl)c4)nc3C)cs2)cc1 | 47 | -9 | 22 | x | -0.0075 | -28 | x
O=C1CC(c2cccs2)c2cc3c(cc2N1)OCO3 (stereo not drawn) | 0 | -5 | -9 | 0.49 | -0.11 | -6 | x
Cc1cc(CN(C)Cc2cn(C)nc2-c2ccc(Oc3ccccc3)cc2)on1 | -12 | -4 | x | x | -2.1 | 0 | x
CCOC(=O)C1CCCN(C(=O)c2cn(CC)c(=O)c3cc(OC)c(OC)cc23)C1 (stereo not drawn) | -1 | -4 | -11 | x | 0.27 | 3 | 0.073
O=C(Cn1c2ccccc2c2nc3n(c(=O)c21)CCS3)Nc1ccccc1C(F)(F)F | 20 | -6 | -6 | -3.2* | 1 | -1 | 0.069*
Cc1ccc(Cn2ncc3c(N4CCOCC4)ncnc32)cc1 | -9 | 0 | -1 | -1.4 | x | -5 | x
Cc1c(-n2cc(C(=O)O)c(=O)c3cc(F)c(N4CCCC(O)C4)c(F)c32)c(=O)n(-c2ccccc2)n1C (stereo not drawn) | -4 | -4 | -6 | x | 0.47 | 2 | x
CSc1ncccc1C(=O)OCC(=O)NCc1ccc2c(c1)OCO2 | -12 | -2 | -1 | -0.15 | -0.66 | -9 | x
CC(=O)C(Cc1ccccc1)NC(=O)CCl (stereo not drawn) | -8 | -4 | -7 | -0.12 | 2.5 | 0 | x
CCC1N=C(SC)NC(C)=C1C(=O)c1ccccc1 (stereo not drawn) | -3 | -5 | 0 | 0.046 | 0.093 | -4 | x
CNC(=O)c1nc(C)n(-c2ccc(Cl)cc2Cl)n1 | -3 | -7 | -17 | -0.37 | -1.2 | -9 | x
CN(C)CCNC(=O)/C(=C/c1ccc(-c2ccc(Cl)cc2)o1)NC(=O)c1ccccc1 | -5 | -6 | 18 | -4.4* | -1.7 | -3 | 0.06*
C1CCN(c2nc(N3CCCCC3)nc(N3CCNCC3)n2)CC1 | -8 | -6 | -6 | -3* | 0.36 | -14 | 0.067*
COc1ccc(S(=O)(=O)NC(C)C(=O)O)cc1 (stereo not drawn) | -6 | 3 | 1 | 1* | -0.062 | -7 | 0.074
Cn1c(=O)c([N+](=O)[O-])c(Cl)c2ccccc21 | -3 | -3 | 52 | -5.1* | -1.1 | -3 | 0.049*
Cc1cc(Br)cn2ccnc12 | 10 | 0 | -5 | 1.2* | 0.095 | 6 | 0.08
CCOC(=O)N/N=C/c1ccccc1F | -4 | 0 | 6 | -14* | -0.33 | -8 | 0.075
CCOC(=O)C1(C(F)(F)F)N=C(c2cccnc2)OC(N2CCCCC2)=N1 (stereo not drawn) | -2 | -1 | -14 | 0.83 | -0.84 | -4 | x
O=C(CSc1nc(-c2ccccc2)nc2ccc(F)cc12)Nc1ccc(C(=O)O)cc1 | -3 | -1 | -4 | 0.61 | 0.37 | -11 | x
O=C(COC(=O)Cc1c(Cl)cccc1Cl)Nc1ccc(OC(F)(F)F)cc1 | -7 | -6 | 3 | 0.56 | 0.059 | -4 | x
O=C(Nc1ccc(C2=NCCN2)cc1)c1ccc(Cl)c(C(=O)Nc2ccc(C3=NCCN3)cc2)c1 | 41 | -10 | x | x | -0.31 | -33 | x
O=[N+]([O-])c1ccccc1/C=N/n1c(-c2cccnc2)n[nH]c1=S | 0 | -1 | -15 | x | -1 | 6 | x
C=CCn1c2ccccc2c2nnc(SCCCn3c(=O)[nH]c4ccccc43)nc21 | 15 | -2 | -4 | x | 0.071 | -1 | 0.065*
CC1CCC(NC(=O)C2CC(=O)N(c3ccc4c(c3)OCCO4)C2)CC1 (stereo not drawn) | -12 | -12 | 0 | -0.042 | 0.11 | -5 | x
SMILES | 14-3-3 Bad inh | RBBP9 inh | WT yeast gro inh | ROMK mod | KCC2 mod | NCF1 inh | ROMK hit retest
O=C(Nc1cccc(N=Cc2cc(Br)cc(Br)c2O)c1)c1ccco1 | 21 | -2 | 33 | x | -3 | -12 | 0.11*
CCOC(=O)C(C)Oc1ccc(NC(=O)C(Cl)Cl)cc1 (stereo not drawn) | 0 | -3 | x | -0.5 | 0.17 | -7 | x
CCCN1CCC(=O)N([C@H](CSc2ccc(OC)cc2)CC(C)C)CC1 | -6 | x | x | x | -0.55 | -4 | x
O=C(CCc1ccccc1)N1CCN(c2ccc([N+](=O)[O-])cc2)CC1 | -5 | -8 | 16 | -3.6* | -2 | -13 | 0.063*
O=c1oc2ccccc2cc1-c1nc(-c2cccs2)cs1 | -6 | -2 | 25 | -4.5* | -0.034 | 52* | 0.018*
S=C(NCc1ccc2c(c1)OCO2)NC1CC1 | -8 | -3 | 28 | -19* | 0.016 | 3 | 0.089
O=C(CCc1ccccc1)N1CCN(c2ccc(Cl)cc2)CC1 | 0 | 3 | 8 | -1.4 | -0.45 | -19 | x
Cc1c(C(=O)O)oc2ccc(S(=O)(=O)NCc3ccc4c(c3)OCO4)cc12 | 31 | 1 | 2 | x | 0.44 | -3 | 0.075
CCCCC(=O)Nc1ccc(C(=O)Nc2ccc(OC)cc2[N+](=O)[O-])cc1 | 0 | -4 | 9 | x | -0.39 | -17 | 0.035*
COc1ccccc1OCCOCCOc1ccccc1Cl | -12 | 1 | -4 | -2.8* | -2.5 | 10 | 0.074
Cc1cccc(C)c1NCc1n[nH]c(=S)n1-c1ccccc1 | -13 | -8 | -13 | 0.63 | -0.72 | -9 | x
CN(C)c1ccc(/C=C/c2cccc[n+]2[O-])cc1 | 2 | 1 | x | -4.4* | -0.41 | -20 | 0.054*
O=C(c1ccccc1)C1CCN(CC(=O)N2CCN(c3ccccc3)CC2)CC1 | -8 | 2 | -8 | -0.9 | -0.89 | -3 | x
Cc1ccccc1NC(=O)Nc1ccccc1Br | -8 | -1 | 11 | -0.18 | 1.3 | -3 | x
COC(=O)c1ccc(Sc2ccc(C)cc2)c(N)c1 | 17 | 11 | -7 | 0.45 | -0.39 | -3 | x
S=C(CN1CCCC1=S)NCCc1ccccc1 | 0 | 1 | x | x | 0.85 | -7 | 0.078
COc1ccc(N2C(=S)NC3N2C(=S)NC3(C)c2ccccc2)cc1 (stereo not drawn) | -9 | -3 | 5 | -0.32 | 0.027 | -7 | x
C[C@H]1[C@H](C)CC[C@]2(C)CC[C@]3(C)C(=CC[C@@H]4[C@@]5(C)CC[C@@H](O)[C@](C)(C(=O)O)[C@@H]5CC[C@]43C)[C@H]12 | 6 | x | x | x | -0.012 | 6 | 0.081
CCOc1cccc(NC(=O)/C(C#N)=C\c2cccnc2)c1 | -2 | 7 | -1 | -3.3* | -0.42 | -26 | 0.047*
COc1cc(CNc2ccc(O)cc2)cc(Br)c1OCc1ccccc1F | -3 | 6 | 13 | x | 0.11 | -7 | x
C/C(CC(=O)NC1CCCCCC1)=N\NC(=O)c1cnccn1 | -8 | -4 | 0 | 0.91 | 0.92 | -6 | x
Cc1ccc(N2CS(=O)(=O)/C(=C/N(C)C)C2=O)cc1 | 9 | -4 | 10 | x | 0.45 | -9 | 0.082
Cc1ccc(N(C(=O)c2cc3ccccc3oc2=O)C2C=CS(=O)(=O)C2)cc1 (stereo not drawn) | 6 | -1 | -7 | x | 0.017 | -3 | x

Compound activity as filed in PubChem.
